A selection: hits, their analogues and other compounds. The true share with any hit is near 1.6%.
MBD2 inh – inhibitors of human MBD2 binding to methylated oligonucleotide; Q9UBB5; inhibition, % at 4.4 µM; TR-FRET; 370,000 tested, 0.31% active; AID 686964; in the data active means inhibition above about 13%
TDP2 absorb – blocks human TDP2 phosphodiesterase activity | recombinant TDP2, T5PNP hydrolysis, p-nitrophenol absorbance 415 nm | inhibition, % at 12.8 µM | 370,000 tested, 0.34% active;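 active means inhibition above the mean of all tested compounds plus 3 SD, set per campaign, cut at about 25% in these data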;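 further: 0% = DMSO with enzyme and 100% = buffer with substrate but no TDP2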
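Evaluation: % inhibition relative to enzyme-containing and enzyme-free wells. Material: recombinant human TDP2. Benchmarks: enzyme-free and DMSO wells. Timing: enzyme reaction with compound for 2 h at 37 °C. Compound dosing: 12.8 µM only. Measured by: p-Nitrophenol epi absorbance. Reagent: T5PNP substrate at 5 mM, a TopII-DNA adduct mimic. Replication: single well per compound.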
LEDGF integ inh – blocks HIV-1 LEDGF/p75-dependent DNA integration; TR-FRET IN-LEDGF/p75 DNA integration, Eu/Cy5; inhibition, % at 3.7 µM; 370,000 tested, 0.64% active; AID 743269;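 active means inhibition above the screen-wide mean plus 3 SD, cut at about 13% in these data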;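 further: signal is the Cy5 over europium emission ratio at 671 and 618 nm; 0% = plate median of compound wells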
UHRF1 binding – UHRF1 methyl-DNA binding inhibition; Q96T88; UHRF1 binding to methylated oligo, TR-FRET; inhibition, % at 4.4 µM; 370,000 tested, 0.75% active; in the data active means inhibition above about 21%;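 further: UHRF1 SRA domain binding a hemimethylated CpG hairpin DNA probe; 0% = median of test compound wells and 100% = reference inhibitor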
Target sequence (Q96T88 whole entry, looked up, the tested form may be a part): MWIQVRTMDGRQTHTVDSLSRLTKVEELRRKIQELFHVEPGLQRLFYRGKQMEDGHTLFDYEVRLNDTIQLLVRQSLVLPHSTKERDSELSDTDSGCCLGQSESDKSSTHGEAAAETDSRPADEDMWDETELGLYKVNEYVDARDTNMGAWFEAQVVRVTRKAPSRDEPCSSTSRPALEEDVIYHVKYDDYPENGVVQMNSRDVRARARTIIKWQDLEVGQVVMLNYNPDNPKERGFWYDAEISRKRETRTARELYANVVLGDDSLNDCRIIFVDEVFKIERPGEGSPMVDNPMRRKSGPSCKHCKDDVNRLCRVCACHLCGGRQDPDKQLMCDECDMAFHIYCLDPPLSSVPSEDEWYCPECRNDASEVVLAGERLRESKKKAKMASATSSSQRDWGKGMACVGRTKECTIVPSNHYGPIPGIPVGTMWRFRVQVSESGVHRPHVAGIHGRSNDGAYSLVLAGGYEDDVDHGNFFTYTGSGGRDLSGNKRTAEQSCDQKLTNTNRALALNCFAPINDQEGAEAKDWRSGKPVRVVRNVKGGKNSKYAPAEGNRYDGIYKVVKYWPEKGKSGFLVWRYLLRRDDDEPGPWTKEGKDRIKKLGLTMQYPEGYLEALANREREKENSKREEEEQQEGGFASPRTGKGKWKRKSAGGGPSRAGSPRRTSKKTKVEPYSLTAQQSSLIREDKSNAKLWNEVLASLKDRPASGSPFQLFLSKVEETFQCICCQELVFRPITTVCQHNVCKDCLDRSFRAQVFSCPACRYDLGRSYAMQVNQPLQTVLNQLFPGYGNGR
* = called active by the depositor.

Screening CCOc1ccc(CCNC(=O)Nc2ccccc2C)cc1OCC returned MBD2 inh -1, TDP2 absorb 3, LEDGF integ inh -8 and UHRF1 binding 21*.
`CCCCCC1=C(C(=O)OC)C(C(=O)OCC)N(S(=O)(=O)C(F)(F)F)c2ccccc21` (stereo not given) gave MBD2 inh -6, TDP2 absorb -7, LEDGF integ inh 2 and UHRF1 binding -2.
For COc1cc2[nH]c3c(Cl)ncnc3c2cc1OC the results were MBD2 inh 3, TDP2 absorb 2, LEDGF integ inh 1 and UHRF1 binding 3.
`COc1ccc(NCC(=O)N2CCCC2)cc1Cl` gave MBD2 inh -3, TDP2 absorb -7, LEDGF integ inh 53* and UHRF1 binding -1.
`CC1CCCN(Cc2c(O)ccc3c2O/C(=C\c2ccco2)C3=O)C1` (stereo not given) gave MBD2 inh 6, TDP2 absorb 13, LEDGF integ inh 29* and UHRF1 binding 14.
`Cc1cc(NC(=O)CN2C(=O)NC(C)(c3ccccc3)C2=O)no1` (stereo not given) gave MBD2 inh 3, TDP2 absorb 17, LEDGF integ inh 1 and UHRF1 binding 97*.
Screening CN1CCN(C2CN(Cc3cn(Cc4ccc(F)cc4)nn3)S(=O)(=O)C2)CC1 (stereo not given) returned MBD2 inh 7, TDP2 absorb 0, LEDGF integ inh 0 and UHRF1 binding 21*.
Screening O=C(CNC(=O)c1ccco1)Nc1cc(Cl)ccc1N1CCOCC1 returned MBD2 inh -4, TDP2 absorb -6, LEDGF integ inh 0 and UHRF1 binding -3.
For Cc1nn2c(C)c(C(=O)Nc3ccccc3)cnc2c1C#N the results were MBD2 inh 2, TDP2 absorb -14, LEDGF integ inh 2 and UHRF1 binding 6.
Cc1ccccc1NC(=S)N1CCN(c2ccccc2Cl)CC1 was read as MBD2 inh 2, TDP2 absorb 6, LEDGF integ inh -3 and UHRF1 binding 0.
For C/C(=N\N=C(N)N)c1ccc(Cl)cc1Cl the results were MBD2 inh 1, TDP2 absorb 0, LEDGF integ inh -5 and UHRF1 binding 38*.
Screening COc1ccc2oc(C(=O)OCC(=O)Nc3ccc(C(=O)N(C)C)cc3)c(C)c2c1 returned MBD2 inh -1, TDP2 absorb 14, LEDGF integ inh -4 and UHRF1 binding -2.
CCOC(=O)c1sc(Nc2ccccc2Cl)nc1C was read as MBD2 inh 5, TDP2 absorb -13, LEDGF integ inh 6 and UHRF1 binding 27*.
Screening CC1(C)CC(=O)C=C(NC2CCCCC2)C1 returned MBD2 inh 0, TDP2 absorb -1, LEDGF integ inh 3 and UHRF1 binding 2.
Cc1occc1-c1nnc(SCC(=O)Nc2nc3ccccc3s2)o1 was read as MBD2 inh -1, TDP2 absorb -3, LEDGF integ inh 3 and UHRF1 binding 23*.
Screening Cc1ccc(NC(=O)CN2C(=O)S/C(=C\c3cc(C)n(-c4cccc(C(=O)O)c4)c3C)C2=O)cc1 returned MBD2 inh 0, TDP2 absorb 0, LEDGF integ inh 0 and UHRF1 binding -3.
For COC(=O)c1c(C)[nH]c(C(=O)COC(=O)Cn2cc(C(F)(F)F)ccc2=O)c1C the results were MBD2 inh -1, TDP2 absorb 15, LEDGF integ inh -5 and UHRF1 binding 82*.
`Cc1ccccc1-c1nc2c3ccccc3nc(=S)n2[nH]1` gave MBD2 inh 0, TDP2 absorb -10, LEDGF integ inh 4 and UHRF1 binding -1.
Cc1ccc(C2CC(=O)C=C(NCc3ccccc3)C2)cc1 (stereo not given) was read as MBD2 inh -4, TDP2 absorb 4, LEDGF integ inh 0 and UHRF1 binding 36*.
Screening Cc1nc(Cl)c(C(=O)NCCC(C)C)c(C)c1[N+](=O)[O-] returned MBD2 inh -7, TDP2 absorb 0, LEDGF integ inh 1 and UHRF1 binding -4.
CCCc1nc2ccc(C(=O)OC)cn2c1Cc1ccc(C)cc1 was read as MBD2 inh 10, TDP2 absorb -1, LEDGF integ inh 6 and UHRF1 binding 22*.
For CCOc1cccc(CN2CCCC(C(=O)Nc3ccc(-c4ccn[nH]4)cc3)C2)c1O (stereo not given) the results were MBD2 inh 5, TDP2 absorb -19, LEDGF integ inh -1 and UHRF1 binding 3.
`O=C(Cc1ccccc1)NN1C(=O)C2C3C=CC([C@@H]2C1=O)C31CC1` (stereo not given in full) gave MBD2 inh -5, TDP2 absorb 10, LEDGF integ inh -1 and UHRF1 binding -1.
`CC(C)Cc1nnc(NC(=O)CCc2c[nH]c3ccccc23)s1` gave MBD2 inh 11, TDP2 absorb -1, LEDGF integ inh -2 and UHRF1 binding 25*.
COc1ccc(NC(=O)Nc2ccc(F)cc2)c(C)c1 was read as MBD2 inh -4, TDP2 absorb 5, LEDGF integ inh 0 and UHRF1 binding 0.
For COc1ccc(C(=O)NNC(=O)CCCCC(=O)NNC(=O)c2ccc(OC)cc2)cc1 the results were MBD2 inh 8, TDP2 absorb 10, LEDGF integ inh 4 and UHRF1 binding 22*.
For CCN(CC(=O)NCc1cccs1)C(=O)c1ccccc1Cl the results were MBD2 inh 1, TDP2 absorb -16, LEDGF integ inh 1 and UHRF1 binding 4.
`Cc1ccc(-c2c(NC(=O)C(C)C)n(C)c3ccccc3c2=O)cc1` gave MBD2 inh 0, TDP2 absorb 10, LEDGF integ inh 4 and UHRF1 binding 4.
`Oc1ccc(N=Cc2ccc(-c3cccs3)s2)cc1` gave MBD2 inh -5, TDP2 absorb 9, LEDGF integ inh 47* and UHRF1 binding 11.
COc1ccc(-c2nnn(CC(=O)N(CCCO)C(C(=O)NC3CCCC3)c3ccncc3)n2)cc1 (stereo not given) was read as MBD2 inh -1, TDP2 absorb -2, LEDGF integ inh -9 and UHRF1 binding 28*.
For CCN(CC)CCCN(CC(=O)N(C)Cc1ccccc1)C(=O)c1ccc([N+](=O)[O-])cc1 the results were MBD2 inh -2, TDP2 absorb 10, LEDGF integ inh -2 and UHRF1 binding 0.
CC(C)c1nnc(SCC(=O)Nc2ccc3c(c2)OCCO3)n1C was read as MBD2 inh 2, TDP2 absorb -5, LEDGF integ inh -4 and UHRF1 binding 0.
CCN(CC)C(=O)Cn1cc(S(=O)(=O)Cc2cccc([N+](=O)[O-])c2)c2ccccc21 was read as MBD2 inh -4, TDP2 absorb -14, LEDGF integ inh -2 and UHRF1 binding -1.
COc1ccc(-c2cc(C(=O)NCCN3CCOCC3)c3ccccc3n2)c(OC)c1 was read as MBD2 inh 3, TDP2 absorb 5, LEDGF integ inh 3 and UHRF1 binding 3.
`COC(=O)c1ccc2nc(-c3ccco3)c(Cc3ccccc3)n2c1` gave MBD2 inh 1, TDP2 absorb 2, LEDGF integ inh 9 and UHRF1 binding 22*.

Screens: PubChem BioAssay, The Scripps Research Institute Molecular Screening Center
